Experiment: Toxicity liver stage against HepG2, at 10uM
Type: cell-based
Set-up: test concentration 10 uM, cell line HepG2-A16-CD81EGFP
Conditions: human, HepG2-A16-CD81EGFP cells; read-out: INHIBITION
In short: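 Uninfected HepG2-A16-CD81EGFP cells, 3 × 10^3 per well, 1536-well, plated on prespotted compound at 10 μM final, parasite-free screening media added to match infected plates; puromycin 10 μM positive, DMSO 0.5% negative; run in parallel with 48 h PbLuc assay at 37 °C, 5% CO2; viability by CellTiter-Glo luminescence, normalized to controls.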

SMILES	cytotoxicity at 10 µM
C/N=C1/c2cc3cc(OC)ccc3n2CCN1Cc1ccccc1	69.7%
COc1ccccc1OCCNc1snc(Cl)c1C#N	20.5%
Cn1cncc1-c1nnc([C@H]2CCN(Cc3ncc[nH]3)C2)o1	1.62%
CC(=O)N1N=C(COc2ccc(Cl)cc2)OC1c1ccccc1 (stereo not given)	9.87%
CCCNc1ccc(C(=O)NCCc2cccc(Cl)c2)cn1	1.17%
CCCc1nc2c(c(C)c(C)n2Cc2ccccn2)c(N)c1CC	23.3%
O=C(Cc1cc(-c2ccc3c(c2)OCCO3)on1)NCc1ccccn1	26.4%
CN1CC[C@H]2[C@H](C[C@@H](Cn3cncn3)N2c2nccs2)C1	-144%
Cc1cccc(S(=O)(=O)N2CCCc3c(c(=O)n(C)n3C)C2)c1	-2.08%
CS(=O)(=O)N1CC(c2ncn3ccccc23)C1	5.6%
c1cnc(N2CCC3(COCc4cnc(N5CCOCC5)nc43)C2)nc1 (stereo not given)	-1.72%
COc1ccc(N2CCN(CC(O)c3cc(C)ccc3C)CC2)cc1 (stereo not given)	7.25%
COc1ccc(OC)c(C2SCC(=O)Nc3n[nH]cc32)c1 (stereo not given)	12.8%
Nc1ncccc1C(=O)NCc1cccc(Cl)c1	20.5%
Nc1ncc(-c2ccc(C(F)(F)F)cc2)c(C2CCCNC2)n1 (stereo not given)	27.1%
CCC1c2ccsc2CCN1Cc1cc2c(cc1OC)OCCO2 (stereo not given)	29.4%
COc1ccc(CNC(Cc2ccsc2)c2ccc(C)cn2)c(OC)c1 (stereo not given)	6.36%
CCc1nccn1-c1nccnc1C1CCN(C(=O)COC)CC1	-19.7%
O=C(Cc1ccsc1)N1CCCC(c2n[nH]c3ncccc23)C1 (stereo not given)	-6.8%
C=C(C)C(=O)N1CCC(C(=O)c2cc(C)cnc2N)CC1	-2.88%
CNc1cc(C)nc(C2CN(Cc3cc[nH]n3)CCO2)c1 (stereo not given)	-9.09%
Cc1ccc(F)cc1C(=O)N1CCOCC12CCCC2	-8.68%

SMILES	cytotoxicity at 10 µM
N#Cc1ccccc1OCCN1CCC(C(=O)N2CCOCC2)CC1	-47.2%
CC1CCCCN1C(=O)Cn1cnc(C#N)n1 (stereo not given)	-18.8%
CCOCCN1CCN(CCc2ccc3c(c2)CCO3)CC1	4.1%
O=C(c1cccnc1O)N1CCOC(c2ccc(Cl)cc2)C1 (stereo not given)	2.6%
c1ccc2oc(N3CCn4c(nnc4C4CC4)C3)nc2c1	7.41%
CC(CNC(=O)CCCn1cncn1)N1CCc2ccccc2C1 (stereo not given)	-130%
CCCS(=O)(=O)N1CCC(c2ccc(OC)cc2)CC1	2.02%
Cc1cnn(CC2CCN(CC(O)Cn3cccn3)CC2)c1 (stereo not given)	-1.66%
CCOc1ccc(C(=O)NCc2ccnc(N3CCCC3)c2)cn1	6.62%
CN(C)C(=O)N1CCC(C(=O)NCCNc2ncccc2C#N)CC1	18.3%
Cc1ccc(NC(=O)CN(C)C(=O)c2ccc(-n3cccc3)nc2)nc1	12.4%
CCN(CCS(=O)(=O)c1ccc(Cl)cc1)Cc1ccc(OC)c(OC)c1	31.7%
CCc1nc2c(s1)C(N(C)C(=O)c1csnn1)CCC2 (stereo not given)	-3.71%
N#CCCN(Cc1ccco1)C(=O)c1ccc(OCC2CC2)cc1	-5.87%
Cc1cccc(-c2ccc(C(=O)NCCN3CCOCC3)c(=O)[nH]2)c1	-5.88%
CN(C(=O)CN1CCCC1Cc1ccccc1)c1ccccc1 (stereo not given)	17.8%
c1cc(CNCc2ccnc(N3CCCCC3)c2)c2c(c1)OCCCO2	21.4%
OC(CN(Cc1ccccc1)Cc1ccon1)c1cccs1 (stereo not given)	-0.359%
CC(C)c1noc(CN2CCC(c3nc4cc(Cl)ccc4o3)CC2)n1	1.81%
O=C(CSc1ccc2c(c1)OCCO2)NS(=O)(=O)c1ccccc1F	1.98%
Cc1cnn(CC2CCCN2Cc2coc(-c3ccc(F)cc3)n2)c1 (stereo not given)	-0.953%
Cc1ccc(C)c(S(=O)(=O)NC(=O)c2cccc3c2OCCO3)c1	-4.77%

SMILES	cytotoxicity at 10 µM
Cc1cc(Cl)ccc1S(=O)(=O)NCC(C)N1CCN(C)CC1 (stereo not given)	8.35%
CC(C)Cc1noc(CN2CCCN(C(=O)c3cccc(Cl)c3)CC2)n1	-2.34%
Cc1cc(N2CCC(N(C)C(=O)c3sccc3C)CC2)nc(C)n1	25.9%
c1cncc(CNc2cccc(OCCN3CCCCC3)c2)c1	-0.589%
O=C(NC1CCN(c2cc(-n3ccnc3)ncn2)CC1)c1ccncc1	5.94%
CC(Nc1cnn(C)c(=O)c1Cl)c1ccc(F)c(F)c1 (stereo not given)	31.3%
Cc1nc(O)ccc1C(=O)N1CCCC1c1nc(-c2ccccc2)n[nH]1 (stereo not given)	0.636%
COC(=O)c1cccc(C(=O)N2CCN(C(=O)N(C)C)CC2(C)C)c1	11.9%
CC(NCc1ccsc1)c1ccc(OCc2nccn2C)cc1 (stereo not given)	-6.37%
Cc1cnn(CCCNC(=O)NC(C)C(=O)Nc2ccccc2)c1 (stereo not given)	7.04%
Cc1cc(F)ccc1N1CCCC(NC(=O)CCCn2ccnc2)C1 (stereo not given)	3.45%
CN(Cc1cccc(OC(F)(F)F)c1)C(=O)c1cnsn1	0.963%
Cc1nsc(N2CCN(C(=O)Nc3cccc(F)c3)CC2)n1	-18.3%
CN1CCCc2cc(NC(=O)N3CCOC(C(N)=O)C3)ccc21 (stereo not given)	0.602%
CCC(=O)N1CCc2onc(CNS(C)(=O)=O)c2C1	-96.5%
O=C(c1ccccc1F)N1CC[C@@H]2CN(c3ncccn3)CCO[C@@H]2C1	-78.1%
Cc1ccc(CN2CCC3(CC(=O)N(c4ccc5c(c4)OCO5)C3)C2)o1 (stereo not given)	-70.2%
Cc1cnc(N2CCC(c3ccncc3)CC2)nc1-c1ccnn1C	28.7%
Cc1ccccc1CC1(CO)CCCN(c2ncncc2C(C)C)C1 (stereo not given)	-22.2%
O=C(NCC1CCCN(Cc2cccc3nonc23)C1)c1ccc[nH]1 (stereo not given)	-42.2%
CNc1nc(N2CCN(CC=C(C)C)C(CCO)C2)nc2c1CCC2 (stereo not given)	-0.6%
COc1ccc2cc(C3CN(C(=O)COC(C)C)CCO3)ccc2c1 (stereo not given)	7.29%

SMILES	cytotoxicity at 10 µM
O=C1N(CC2CCCCC2)CCCC1(O)CN1CCc2[nH]ncc2C1 (stereo not given)	-5.84%
O=C(CCC1CCN(Cc2ccncc2)CC1)Nc1ccccc1Cl	-3.9%
CC(=O)c1ccc(C(=O)NCc2cccnc2N2CCCC(O)C2)s1 (stereo not given)	-0.147%
O=C(Cc1ccccc1)C1CCCN(Cc2cncn2C2CCCC2)C1 (stereo not given)	-1.11%
CN(Cc1ccc(C2CC(=O)Nc3cc4[nH]ncc4cc32)o1)S(C)(=O)=O (stereo not given)	34.1%
FC(F)(F)CCc1ccnc(NCc2csc(N3CCOCC3)n2)n1	-4.13%
O=S(=O)(N[C@H]1CC[C@H]1NC1Cc2ccccc2C1)c1cccnc1	1.24%
NC(=O)CCC1CCCN(Cc2cnc(N3CCCCC3)nc2)C1 (stereo not given)	-11.1%
CC(C)Cc1cc(CNC(=O)c2ccccc2C2CCNC2)no1 (stereo not given)	-45.5%
CN1CCN(Cc2cnn(-c3ccc(F)cc3)c2)[C@H]2CS(=O)(=O)C[C@H]21	12.8%
CSCCC1c2nc[nH]c2CCN1Cc1ccccc1C(F)(F)F (stereo not given)	1.09%
CCn1cc(CN2CCCC(COc3ccccc3F)C2)cn1 (stereo not given)	-47.7%
Cc1cnc(C)c(N2CCCC(CO)(Cc3ccccc3C)C2)n1 (stereo not given)	-17.2%
CCN(CC)S(=O)(=O)N1CCCC(c2nccn2Cc2ccncc2)C1 (stereo not given)	9.2%
CC(C)N1CCC2(CCCN(Cc3ccc(F)cc3)C2=O)C1 (stereo not given)	-28.7%
O=C(CC1COCCN1S(=O)(=O)c1ccccc1)NCc1ccccn1 (stereo not given)	4.48%
Cc1n[nH]c(CN2CCN(c3ncnc4scc(C)c34)CC2)c1Cl	58.4%
CCc1nc2c(NCC3COc4cc(OC)ccc4C3)ncnc2o1 (stereo not given)	40.9%
N#CC1CCCN(c2ncnc3c2CCN(Cc2ccccc2)CC3)C1 (stereo not given)	-3.64%
Fc1ccccc1CN1CCCN(c2ccc3cc[nH]c3n2)CC1	-15.2%
COc1ccc(C(C)NC(=O)C2CCN(S(C)(=O)=O)CC2)cc1C (stereo not given)	-7.5%
O=C(NCc1nc(NC2CCCC2)c2cc(Cl)ccc2n1)c1cncs1	4.15%

SMILES	cytotoxicity at 10 µM
Cc1nc2c(NCC(C)N(C)c3ccccc3)ncnc2o1 (stereo not given)	4.73%
CN(Cc1nc2ccsc2c(=O)[nH]1)C[C@@H]1CCCN2CCCC[C@H]12	-7.33%
COc1ccc(N(c2ccc(OC)cc2)c2ccc(C(=O)O)s2)cc1	18.5%
Cc1cc(-c2cnc(N3CCN(C)CC3)nc2-c2ccc(C)s2)on1	-3.68%
CCNc1cc2c(nn1)CCN(C(=O)c1cc3cc(C)ccc3o1)C2	-18.7%
Cc1ccc(-c2nc(CCNC(=O)NC3CCC(O)CC3)co2)cc1 (stereo not given)	-2.3%
CCn1c(C)cc(C(=O)N2CCc3nnc(N)cc3C2)c1C	-12.2%
CC(=O)Nc1nc(C(=O)N2CCCC(n3cncn3)C2)cs1 (stereo not given)	-2.02%
CC(C)N(Cc1ccc(C(=O)O)o1)C(C)C	-1.2%
Cc1ncc(CN(Cc2ccccn2)Cc2ccccc2Cl)n1C	-1.45%
Cc1cc(C[C@@H]2CCC[C@H]2NCc2ccccc2C(F)(F)F)on1	2.8%
Cc1cccc(CN2CCC3(CC2)CN(c2cnn(C)c2)C(=O)CO3)n1	3.94%
N#Cc1ccc(N2CCC3(CCC(=O)N3CCN3CCCC3)CC2)nc1	-114%
COc1ncccc1CN1CCC2(CC1)COCCN2C	16.6%
Cc1ccccc1C(=O)N1C[C@@H]2CCN(c3cccnc3)C[C@@H]2C1	-76.3%
COc1cc(N2CCC3(CC2)CCN(c2cccnc2)C3=O)ncn1	-116%
Cn1cc(N2C[C@@H]3CN(CC4CCOCC4)C[C@@H]3C2=O)cn1	11.1%
Cc1noc(C)c1CN1CCc2ncnc(-c3ccoc3)c2CC1	-92%
CCN(C)C1COC2(CCN(C(=O)c3ccc(Cl)cc3)CC2)C1 (stereo not given)	-2.57%
CC(=O)NCC(=O)N1CCn2cc(CN3CCCCC3)nc2C1	-3.34%
CC(=O)NCc1nn(C)c2c1CN(Cc1ccsc1)C2	-144%
CCOCCN1CCN(C=C2NN=C(c3occc3C)O2)CC1	-50.4%

Reference: ChEMBL document CHEMBL4513216, “Probing the Open Global Health Chemical Diversity Library for Multistage-Active Starting Points for Next-Generation Antimalarials” (ACS Infect Dis, 2020)
